Measurements: ChEMBL document CHEMBL1123393, “5-HT1 and 5-HT2 binding characteristics of 1-(2,5-dimethoxy-4-bromophenyl)-2-aminopropane analogues” (J Med Chem, 1986)

Experiments:
[1] = target: Serotonin 1 (5-HT1) receptor (Rattus norvegicus, UniProt P28564+P30940+P19327+P28565); assay: Binding affinity for 5-hydroxytryptamine 1 receptor of rat prefrontal cortex; type: tissue-based
In short: (§1)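 Rat prefrontal cortex (female Sprague-Dawley, ca. 200 g) homogenate, 4 mg wet weight tissue per tube, in 50 mM Tris, 5 mM MgCl2, 0.5 mM EDTA (pH 7.4 at 37 °C). Radioligand 2 nM [3H]-5-HT for 5-HT1 or 0.4 nM [3H]ketanserin for 5-HT2. Nonspecific binding with 1 μM 5-HT or 1 μM cinanserin. Filtration, scintillation counting. IC50 from a 23-point curve in triplicate by nonlinear fit; Ki by Cheng-Prusoff.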

[2] = target: Serotonin 2 (5-HT2) receptor (Rattus norvegicus, UniProt P30994+P08909+P14842); assay: Displacement of [3H]ketanserin from rat prefrontal cortex 5-hydroxytryptamine 2 receptor; type: tissue-based; in short: as §1
Rattus norvegicus [3] = assay: Concentration required to produce DOM like response when administered in rats; type: functional
In short: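 Six male Sprague-Dawley rats, food-restricted to about 80% of free-feeding weight, trained on two-lever drug discrimination: DOM HCl 1.0 mg/kg ip versus saline, 15 min pre-session. Test drug given ip before a 2.5-min extinction test.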

Rattus norvegicus [4] = assay: Number of animals responding to the drug 0.5 (mg/kg) out of 3 animals tested; type: functional
Rattus norvegicus [5] = assay: DOM appropriate responses per min when compound administered at 0.5 mg/kg; type: functional
In short: (§2)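 DOM (1.0 mg/kg ip) versus saline two-lever discrimination in food-restricted male Sprague-Dawley rats. Test doses given ip with a 15-min presession interval. Response rate (responses/min) measured during a 2.5-min extinction test session.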

Rattus norvegicus [6] = assay: DOM appropriate responding in percent when compound administered at 0.5 mg/kg; type: functional
In short: (§3)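 Rats trained to discriminate DOM (1.0 mg/kg ip, 15-min presession interval) from saline on two levers. Test doses given ip. Percent of responses on the DOM-appropriate lever recorded during a 2.5-min extinction session.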

Rattus norvegicus [7] = assay: DOM appropriate responses per min when compound administered at 1.2 mg/kg; type: functional; in short: as §2
Rattus norvegicus [8] = assay: DOM appropriate responses per min when compound administered at 1.8 mg/kg; type: functional; in short: as §2
Rattus norvegicus [9] = assay: DOM appropriate responding in percent when compound administered at 1.2 mg/kg; type: functional; in short: as §3
Rattus norvegicus [10] = assay: DOM appropriate responding in percent when compound administered at 1.8 mg/kg; type: functional; in short: as §3
Rattus norvegicus [11] = assay: Number of animals responding to the drug 1.8 (mg/kg) out of 3 animals tested; type: functional
Rattus norvegicus [12] = assay: Number of animals responding to the drug 1.2 (mg/kg) out of 3 animals tested; type: functional
Rattus norvegicus [13] = assay: DOM appropriate responding in percent when compound administered at 0.1 mg/kg; type: functional; in short: as §3
Rattus norvegicus [14] = assay: Number of animals responding to the drug 0.1 (mg/kg) out of 4 animals tested; type: functional
Rattus norvegicus [15] = assay: DOM appropriate responses per min when compound administered at 0.1 mg/kg; type: functional; in short: as §2
Rattus norvegicus [16] = assay: DOM appropriate responding in percent when compound administered at 0.2 mg/kg; type: functional; in short: as §3
Rattus norvegicus [17] = assay: DOM appropriate responses per min when compound administered at 0.2 mg/kg; type: functional; in short: as §2
Rattus norvegicus [18] = assay: Number of animals responding to the drug 0.2 (mg/kg) out of 3 animals tested; type: functional
Rattus norvegicus [19] = assay: DOM appropriate responding in percent when compound administered at 4 mg/kg; type: functional; in short: as §3
Rattus norvegicus [20] = assay: DOM appropriate responses per min when compound administered at 5 mg/kg; type: functional; in short: as §2
Rattus norvegicus [21] = assay: Number of animals responding to the drug 7 (mg/kg) out of 5 animals tested; type: functional
Rattus norvegicus [22] = assay: DOM appropriate responses per min when compound administered at 4 mg/kg; type: functional; in short: as §2
Rattus norvegicus [23] = assay: DOM appropriate responding in percent when compound administered at 5 mg/kg; type: functional; in short: as §3
Rattus norvegicus [24] = assay: DOM appropriate responding in percent when compound administered at 8 mg/kg; type: functional; in short: as §3
Rattus norvegicus [25] = assay: DOM appropriate responding in percent when compound administered at 6 mg/kg; type: functional; in short: as §3
Rattus norvegicus [26] = assay: Number of animals responding to the drug 5 (mg/kg) out of 6 animals tested; type: functional
Rattus norvegicus [27] = assay: Number of animals responding to the drug (mg/kg) out of 4 animals tested; type: functional
Rattus norvegicus [28] = assay: DOM appropriate responses per min when compound administered at 7 mg/kg; type: functional; in short: as §2
Rattus norvegicus [29] = assay: DOM appropriate responses per min when compound administered at 6 mg/kg; type: functional; in short: as §2
Rattus norvegicus [30] = assay: Number of animals responding to the drug 8 (mg/kg) out of 3 animals tested; type: functional
Rattus norvegicus [31] = assay: DOM appropriate responding in percent when compound administered at 7 mg/kg; type: functional; in short: as §3
Rattus norvegicus [32] = assay: DOM appropriate responses per min when compound administered at 8 mg/kg; type: functional; in short: as §2
Rattus norvegicus [33] = assay: Number of animals responding to the drug 6 (mg/kg) out of 5 animals tested; type: functional
Rattus norvegicus [34] = assay: Number of animals responding to the drug 5 (mg/kg) out of 4 animals tested; type: functional
Rattus norvegicus [35] = assay: DOM appropriate responding in percent when compound administered at 2 mg/kg; type: functional; in short: as §3
Rattus norvegicus [36] = assay: Number of animals responding to the drug 12 (mg/kg) out of 3 animals tested; type: functional
Rattus norvegicus [37] = assay: DOM appropriate responding in percent when compound administered at 10 mg/kg; type: functional; in short: as §3
Rattus norvegicus [38] = assay: DOM appropriate responses per min when compound administered at 11 mg/kg; type: functional; in short: as §2
Rattus norvegicus [39] = assay: Number of animals responding to the drug 11 (mg/kg) out of 3 animals tested; type: functional
Rattus norvegicus [40] = assay: Number of animals responding to the drug 13 (mg/kg) out of 3 animals tested; type: functional
Rattus norvegicus [41] = assay: Number of animals responding to the drug 13 (mg/kg) out of 3 animals tested (second group of 3 animals); 1/3; type: functional
Rattus norvegicus [42] = assay: Number of animals responding to the drug 10 (mg/kg) out of 3 animals tested; type: functional
Rattus norvegicus [43] = assay: DOM appropriate responses per min when compound administered at 10 mg/kg; type: functional; in short: as §2
Rattus norvegicus [44] = assay: DOM appropriate responding in percent when compound administered at 12 mg/kg; type: functional; in short: as §3
Rattus norvegicus [45] = assay: DOM appropriate responding in percent when compound administered at 11 mg/kg; type: functional; in short: as §3
Rattus norvegicus [46] = assay: DOM appropriate responses per min when compound administered at 12 mg/kg; type: functional; in short: as §2
Rattus norvegicus [47] = assay: Number of animals responding to the drug 2 (mg/kg) out of 4 animals tested; type: functional
Rattus norvegicus [48] = assay: DOM appropriate responses per min when compound administered at 2 mg/kg; type: functional; in short: as §2

Compound: COc1ccc(OC)c(CC(C)N)c1 (racemic)
- Ki [1]: 1020 nM

Compound: COc1cccc(CC(C)N)c1 (racemic)
- Ki [2]: 7850 nM
- Ki [1]: 2660 nM

Compound: COc1cc(CC(C)N)c(OC)cc1I (stereo not given)
- ED50 (Rattus norvegicus [3]): 0.99 mg/kg
- Activity (Rattus norvegicus [4]): 3
- Response (Rattus norvegicus [5]): 12.2 min
- Activity (Rattus norvegicus [6]): 14%
- Ki [2]: 35 nM
- Response (Rattus norvegicus [7]): 16.9 min
- Response (Rattus norvegicus [8]): 7.8 min
- Activity (Rattus norvegicus [9]): 43%
- Ki [1]: 920 nM
- Activity (Rattus norvegicus [10]): 93%
- Activity (Rattus norvegicus [11]): 3
- Activity (Rattus norvegicus [12]): 3

Compound: COc1ccccc1CC(C)N (racemic)
- Ki [1]: 3500 nM

Compound: COc1cc(C[C@@H](C)N)c(OC)cc1I
- Ki [2]: 9.9 nM
- Ki [1]: 2290 nM

Compound: COc1cc(CC(C)N)c(O)cc1Br (stereo not given)
- ED50 (Rattus norvegicus [3]): 0.18 mg/kg
- Activity (Rattus norvegicus [4]): 3
- Response (Rattus norvegicus [5]): 11.9 min
- Activity (Rattus norvegicus [6]): 96%
- Ki [2]: 210 nM
- Activity (Rattus norvegicus [13]): 19%
- Ki [1]: 1710 nM
- Activity (Rattus norvegicus [14]): 4
- Response (Rattus norvegicus [15]): 15.4 min
- Activity (Rattus norvegicus [16]): 55%
- Response (Rattus norvegicus [17]): 12.1 min
- Activity (Rattus norvegicus [18]): 3

Compound: CCCNC(C)Cc1cc(OC)c(Br)cc1OC (stereo not given)
- ED50 (Rattus norvegicus [3]): 4.76 mg/kg
- Activity (Rattus norvegicus [19]): 24%
- Response (Rattus norvegicus [20]): 6.3 min
- Activity (Rattus norvegicus [21]): 3
- Response (Rattus norvegicus [22]): 10.2 min
- Activity (Rattus norvegicus [23]): 63%
- Activity (Rattus norvegicus [24]): 92%
- Activity (Rattus norvegicus [25]): 79%
- Activity (Rattus norvegicus [26]): 6
- Activity (Rattus norvegicus [27]): 4
- Response (Rattus norvegicus [28]): 5.2 min
- Ki [2]: 1930 nM
- Response (Rattus norvegicus [29]): 10.2 min
- Activity (Rattus norvegicus [30]): 3
- Ki [1]: 1320 nM
- Activity (Rattus norvegicus [31]): 88%
- Response (Rattus norvegicus [32]): 5.9 min
- Activity (Rattus norvegicus [33]): 4

Compound: COc1cc(CC(C)N)c(OC)cc1Br (racemic) [BROLAMFETAMINE]
- ED50 (Rattus norvegicus [3]): 0.2 mg/kg
- Ki [1]: 3340 nM

Compound: COc1cc(CC(C)N)ccc1Br (stereo not given)
- Ki [2]: > 25000 nM
- Ki [1]: > 25000 nM

Compound: CC(N)Cc1ccc(Br)cc1 (stereo not given)
- Ki [2]: 4650 nM
- Ki [1]: 2830 nM

Compound: CCCNC(C)Cc1cc(OC)ccc1OC (stereo not given)
- Ki [2]: 25600 nM
- Ki [1]: 4100 nM

Compound: COc1cc(Br)ccc1CC(C)N (stereo not given)
- Activity (Rattus norvegicus [34]): 3
- Activity (Rattus norvegicus [35]): 14%
- Response (Rattus norvegicus [20]): 14.9 min
- Activity (Rattus norvegicus [36]): 2
- Activity (Rattus norvegicus [23]): 15%
- Activity (Rattus norvegicus [37]): 8%
- Response (Rattus norvegicus [38]): 3.3 min
- Ki [2]: 4870 nM
- Activity (Rattus norvegicus [39]): 3
- Activity (Rattus norvegicus [40]): 1
- Ki [1]: 2900 nM
- Activity (Rattus norvegicus [41]): 1
- Activity (Rattus norvegicus [42]): 3
- Response (Rattus norvegicus [43]): 4.5 min
- Activity (Rattus norvegicus [44]): 65%
- Activity (Rattus norvegicus [45]): 17%
- Response (Rattus norvegicus [46]): 2.8 min
- Activity (Rattus norvegicus [47]): 4
- Response (Rattus norvegicus [48]): 16.3 min
